Measurements reported in publication PMC5515376 (Nature, 2016).
Marks after values point to notes of the source that are not given here.

Experiments:
[1] = Mouse pharmacokinetics assay; format: in vivo; settings: CD-1 mice
Outline: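 Female CD-1 mice received single intravenous and oral doses. Parameters were estimated by non-compartmental analysis.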

[2] = tested on: major human cytochrome P450 (CYP) isoforms
[3] = IV (2.5) mg/kg, separate assay over 72 h

## COc1ccc(NC(=O)N2CCCCN3[C@H](CN(C)C)[C@H](c4ccc(C#Cc5ccccc5)cc4)[C@@H]3C2)cc1 [BRD7929]
[1]; 25 mg kg^−1 single-dose cure, estimated from pharmacokinetic studies
  AUC (estimated): 27.5 µM·h
[1]; IV (2.5) mg/kg
  CL: 9.9 mL/min/kg
  MRT0-inf: 40.5 h
  Vss: 24 L/kg
[1]; [3]
  AUC0-inf: 11.2 µM·h
  CL: 7.1 mL/min/kg
  MRT0-inf: 45 h
  T1/2: 32 h
  Vss: 19 L/kg
[1]; IV (2.5) mg/kg, separate assay, t = 72 h
  AUC0-t: 9 ^# µM*hr
[1]; IV (2.5) mg/kg, t = 24 h
  AUC0-t: 3.5 ^¶ µM*hr
[1]; PO (10) mg/kg
  Cmax: 540 nM
  Tmax: 8 h
[1]; PO (10) mg/kg, based on initial intravenous study at 24 h
  F: 79.5 ^§ %
[1]; PO (10) mg/kg, t = 24 h
  AUC0-t: 11 ^¶ µM*hr
[2]
  Inhibition of major human CYP isoforms: no inhibition
